# From ChEMBL document CHEMBL1142244, “Cytotoxic constituents from the fruiting branches of Callicarpa americana collected in southern Florida” (J Nat Prod, 2007)
# How the values were obtained:
# HUVEC = experiment: (§1) Cytotoxicity against human HUVEC cells; type: cell-based; conditions: huvec
# TERT-RPE1 = experiment: (§2) Cytotoxicity against human TERT-RPE1 cells; type: cell-based; conditions: tert-rpe1
# MCF7 [1] = experiment: (§3) Cytotoxicity against human MCF7 cells; type: cell-based; conditions: mcf7
# Lu1 [2] = experiment: (§4) Cytotoxicity against human Lu1 cells; type: cell-based; conditions: lu1
# LNCaP [3] = experiment: (§5) Cytotoxicity against human LNCaP cells; type: cell-based; conditions: lncap
# Col2 = experiment: (§6) Cytotoxicity against human Col2 cells; type: cell-based; conditions: col2
# Lu1 [4] = experiment: Cytotoxicity against human Lu1 cells xenografted in NCr nu/nu athymic mouse at 12.5 mg/kg, ip by hollow fiber assay; type: organism-based; set-up: dose 12.5 mg/kg, route intraperitoneal; conditions: in vivo
# Outline: (§7)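 Female-unspecified NCr nu/nu athymic mice, five to six weeks old. LNCaP, Lu1 and MCF-7 cells were sealed in semi-porous hollow fibres and implanted at intraperitoneal and subcutaneous sites, each mouse carrying all three lines at both sites. Compound was given i.p. at 6.25, 12.5, 25 or 50 mg/kg, with three mice per dose group.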
# [5] = as §1; type: cell-based; conditions: HUVEC cells, read-out: ED50 (the source's name)
# Lu1 [6] = experiment: Cytotoxicity against human Lu1 cells xenografted in NCr nu/nu athymic mouse at 50 mg/kg, ip by hollow fiber assay; type: organism-based; set-up: dose 50 mg/kg, route intraperitoneal; conditions: in vivo; outline: as §7
# LNCaP [7] = experiment: Cytotoxicity against human LNCaP cells xenografted in NCr nu/nu athymic mouse at 6.25 mg/kg, ip by hollow fiber assay; type: organism-based; set-up: dose 6.25 mg/kg, route intraperitoneal; conditions: in vivo; outline: as §7
# [8] = as §2; type: cell-based; conditions: TERT-RPE1 cells, read-out: ED50 (the source's name)
# LNCaP [9] = experiment: Cytotoxicity against human LNCaP cells xenografted in NCr nu/nu athymic mouse at 50 mg/kg, ip by hollow fiber assay; type: organism-based; set-up: dose 50 mg/kg, route intraperitoneal; conditions: in vivo; outline: as §7
# [10] = as §4; type: cell-based; conditions: Lu1 cells, read-out: ED50 (the source's name)
# MCF7 [11] = experiment: Cytotoxicity against human MCF7 cells xenografted in NCr nu/nu athymic mouse at 12.5 mg/kg, ip by hollow fiber assay; type: organism-based; set-up: dose 12.5 mg/kg, route intraperitoneal; conditions: in vivo; outline: as §7
# Lu1 [12] = experiment: Cytotoxicity against human Lu1 cells xenografted in NCr nu/nu athymic mouse at 6.25 mg/kg, ip by hollow fiber assay; type: organism-based; set-up: dose 6.25 mg/kg, route intraperitoneal; conditions: in vivo; outline: as §7
# [13] = as §5; type: cell-based; conditions: LNCaP cells, read-out: ED50 (the source's name)
# LNCaP [14] = experiment: Cytotoxicity against human LNCaP cells xenografted in NCr nu/nu athymic mouse at 25 mg/kg, ip by hollow fiber assay; type: organism-based; set-up: dose 25 mg/kg, route intraperitoneal; conditions: in vivo; outline: as §7
# MCF7 [15] = experiment: Cytotoxicity against human MCF7 cells xenografted in NCr nu/nu athymic mouse at 6.25 mg/kg, ip by hollow fiber assay; type: organism-based; set-up: dose 6.25 mg/kg, route intraperitoneal; conditions: in vivo; outline: as §7
# MCF7 [16] = experiment: Cytotoxicity against human MCF7 cells xenografted in NCr nu/nu athymic mouse at 50 mg/kg, ip by hollow fiber assay; type: organism-based; set-up: dose 50 mg/kg, route intraperitoneal; conditions: in vivo; outline: as §7
# MCF7 [17] = experiment: Cytotoxicity against human MCF7 cells xenografted in NCr nu/nu athymic mouse at 25 mg/kg, ip by hollow fiber assay; type: organism-based; set-up: dose 25 mg/kg, route intraperitoneal; conditions: in vivo; outline: as §7
# [18] = as §6; type: cell-based; conditions: Col2 cells, read-out: ED50 (the source's name)
# LNCaP [19] = experiment: Cytotoxicity against human LNCaP cells xenografted in NCr nu/nu athymic mouse at 12.5 mg/kg, ip by hollow fiber assay; type: organism-based; set-up: dose 12.5 mg/kg, route intraperitoneal; conditions: in vivo; outline: as §7
# Lu1 [20] = experiment: Cytotoxicity against human Lu1 cells xenografted in NCr nu/nu athymic mouse at 25 mg/kg, ip by hollow fiber assay; type: organism-based; set-up: dose 25 mg/kg, route intraperitoneal; conditions: in vivo; outline: as §7
# [21] = as §3; type: cell-based; conditions: MCF7 cells, read-out: ED50 (the source's name)
Structure (SMILES),Activity (HUVEC),Activity (TERT-RPE1),Activity (MCF7 [1]),Activity (Lu1 [2]),Activity (LNCaP [3]),Activity (Col2),CC50 [5] [µg/mL],CC50 [10] [µg/mL],CC50 [13] [µg/mL],further results
CC1=CCC[C@@H]2[C@@](C)(C[C@H](O)C3=CC(=O)OC3)[C@H](C)CC[C@@]12C,Not Active,Not Active,Not Active,Not Active,Not Active,Not Active,–,–,–,–
C=C1[C@@H](O)CC[C@@H]2[C@@](C)(C[C@H](O)C3=CC(=O)OC3)[C@H](C)CC[C@@]12C,Not Active,Not Active,Not Active,Not Active,Not Active,Not Active,–,–,–,–
CC1=CCC[C@@H]2[C@@](C)(C[C@H](O)C3=CC(=O)O[C@H]3O)[C@H](C)CC[C@@]12C,–,–,–,–,–,–,1.8,2.4,4.1,Activity (Lu1 [4]): Not Active; Activity (Lu1 [6]): Not Active; Activity (LNCaP [7]): Not Active; CC50 [8]: 1.9 µg/mL; Activity (LNCaP [9]): Not Active; Activity (MCF7 [11]): Not Active; Activity (Lu1 [12]): Not Active; Activity (LNCaP [14]): Not Active; Activity (MCF7 [15]): Not Active; Activity (MCF7 [16]): Not Active; Activity (MCF7 [17]): Not Active; CC50 [18]: 2.3 µg/mL; Activity (LNCaP [19]): Not Active; Activity (Lu1 [20]): Not Active
CC1=CCC[C@@H]2[C@@](C)(/C=C/C3=CC(=O)O[C@H]3O)[C@H](C)CC[C@@]12C,–,–,–,–,–,–,1.2,2.6,2.5,CC50 [21]: 2.7 µg/mL
CC1=C(C=O)C[C@@H]2[C@@](C)(CCC3=CC(=O)OC3O)[C@H](C)CC[C@@]12C (some centres not stated),–,–,–,–,–,–,9.8,8.7,4.5,CC50 [8]: 1.9 µg/mL; CC50 [21]: 3.9 µg/mL; CC50 [18]: 9 µg/mL
COc1ccc(-c2cc(=O)c3c(O)cc(OC)cc3o2)cc1,Not Active,Not Active,Not Active,Not Active,Not Active,Not Active,–,–,–,–
C=C1[C@@H](O)CC[C@@H]2[C@@](C)(CCC3=CC(=O)O[C@H]3O)[C@H](C)CC[C@@]12C,Not Active,Not Active,Not Active,Not Active,Not Active,Not Active,–,–,–,–
CO[C@@H]1OC(=O)C=C1[C@@H](O)C[C@@]1(C)[C@H](C)CC[C@@]2(C)C(C)=CCC[C@H]12,Not Active,Not Active,Not Active,Not Active,Not Active,Not Active,–,–,–,–
CC1=CCC[C@@H]2[C@@](C)(CCC3=CC(=O)O[C@H]3O)[C@H](C)CC[C@@]12C,–,–,–,–,–,–,4.1,3.7,3.3,CC50 [21]: 3.5 µg/mL
CC1=CCC[C@@H]2[C@@](C)(C[C@H](O)C3=CCOC3=O)[C@H](C)CC[C@@]12C,–,–,–,–,–,–,–,2.9,3.3,CC50 [21]: 2.8 µg/mL
CC1(C)C(=O)CC[C@@]2(C)[C@H]1CC[C@@]13C[C@H](CC[C@@H]12)[C@@](O)(CO)C3 [CALLITERPENONE],Not Active,Not Active,Not Active,Not Active,Not Active,Not Active,–,–,–,–
C[C@@H]1CC[C@]2(C(=O)O)CC[C@]3(C)C(=CC[C@@H]4[C@@]5(C)C[C@@H](O)[C@@H](O)C(C)(C)[C@@H]5CC[C@]43C)[C@@H]2[C@]1(C)O [EUSCAPHIC ACID],Not Active,Not Active,Not Active,Not Active,Not Active,Not Active,–,–,–,–
COc1cc(O)c2c(=O)cc(-c3ccc(O)cc3)oc2c1 [GENKWANIN],–,–,–,–,–,–,> 20,> 20,> 20,CC50 [8]: 3.9 µg/mL; CC50 [18]: > 20 µg/mL
COc1ccc(-c2cc(=O)c3c(O)c(OC)c(OC)cc3o2)cc1 [SALVIGENIN],Not Active,Not Active,Not Active,Not Active,Not Active,Not Active,–,–,–,–
